# According to ChEMBL document CHEMBL2417509, “Synthesis and biological evaluation of prodigiosene conjugates of porphyrin, estrone and 4-hydroxytamoxifen” (2013):
# Tests used:
# Format in all cases: functional
# UACC-62 = experiment: Cytotoxicity against human UACC62 cells after 2 days by sulforhodamine B assay; conditions: UACC-62, 48 h
# How it was run: (§1)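 NCI DTP NCI60 multi-dose screen (59 human tumour lines available). Cells exposed to compound over a 5-log mol/L concentration range for 2 days, then fixed and stained with sulphorhodamine B, with optical density read. Growth inhibition calculated relative to time-zero cells and untreated cells, giving GI50 (half-maximal growth inhibition concentration). Average of two replicates.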
# MDA-MB-231 = experiment: Cytotoxicity against human MDA-MB-231 cells after 2 days by sulforhodamine B assay; conditions: MDA-MB-231, 48 h
# How it was run: (§2)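 NCI60 multi-dose screen, 59 human tumour lines available. Cells exposed to compound across a 5-log mol/L concentration range for 2 days, then fixed and stained with sulphorhodamine B, optical density read. Growth inhibition calculated against time-zero control and untreated cells. GI50 derived from the dose series, average of two replicates.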
# SK-MEL-5 = experiment: Cytotoxicity against human SK-MEL-5 cells after 2 days by sulforhodamine B assay; conditions: SK-MEL-5, 48 h; how it was run: as §2
# 786-0 = experiment: Cytotoxicity against human 786-0 cells after 2 days by sulforhodamine B assay; conditions: 786-0, 48 h; how it was run: as §2
# HOP-92 = experiment: Cytotoxicity against human HOP92 cells after 2 days by sulforhodamine B assay; conditions: HOP-92, 48 h; how it was run: as §2
# MOLT-4 = experiment: Cytotoxicity against human MOLT4 cells after 2 days by sulforhodamine B assay; conditions: MOLT-4, 48 h; how it was run: as §2
# NCI-H322M = experiment: Cytotoxicity against human NCI-H322M cells after 2 days by sulforhodamine B assay; conditions: 48 h; how it was run: as §2
# SNB-75 = experiment: Cytotoxicity against human SNB75 cells after 2 days by sulforhodamine B assay; conditions: SNB-75, 48 h; how it was run: as §1
# HT-29 = experiment: Cytotoxicity against human HT-29 cells after 2 days by sulforhodamine B assay; conditions: HT-29, 48 h; how it was run: as §2
# MDA-MB-468 = experiment: Cytotoxicity against human MDA-MB-468 cells after 2 days by sulforhodamine B assay; conditions: MDA-MB-468, 48 h; how it was run: as §2
# U-251 = experiment: Cytotoxicity against human U251 cells after 2 days by sulforhodamine B assay; conditions: U-251, 48 h; how it was run: as §1
# HL-60(TB) = experiment: Cytotoxicity against human HL-60(TB) cells after 2 days by sulforhodamine B assay; conditions: HL-60, 48 h
# How it was run: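 NCI60 multi-dose screen: cells exposed to compound over a 5-log mol/L concentration range for 2 days, then fixed and stained with sulphorhodamine B and optical density read. Growth inhibition calculated relative to time-zero control and untreated cells; GI50 reported as average of two replicates.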
# NCI-H522 = experiment: Cytotoxicity against human NCI-H522 cells after 2 days by sulforhodamine B assay; conditions: NCI-H522, 48 h; how it was run: as §2
# HCC 2998 = experiment: Cytotoxicity against human HCC2998 cells after 2 days by sulforhodamine B assay; conditions: HCC 2998, 48 h; how it was run: as §2
# A498 = experiment: Cytotoxicity against human A498 cells after 2 days by sulforhodamine B assay; conditions: A498, 48 h; how it was run: as §2
# [1] = Cytotoxicity against human NCI-ADR-RES cells after 2 days by sulforhodamine B assay; conditions: 48 h; how it was run: as §2
# RXF 393 = experiment: Cytotoxicity against human RXF393 cells after 2 days by sulforhodamine B assay; conditions: RXF 393, 48 h; how it was run: as §2
# SF-268 = experiment: Cytotoxicity against human SF268 cells after 2 days by sulforhodamine B assay; conditions: SF-268, 48 h; how it was run: as §2
# T47D = experiment: Cytotoxicity against human T47D cells after 2 days by sulforhodamine B assay; conditions: 48 h; how it was run: as §1
# IGROV-1 = experiment: Cytotoxicity against human IGROV1 cells after 2 days by sulforhodamine B assay; conditions: IGROV-1, 48 h; how it was run: as §2
# BT-549 = experiment: Cytotoxicity against human BT549 cells after 2 days by sulforhodamine B assay; conditions: BT-549, 48 h; how it was run: as §2
# LOX IMVI = experiment: Cytotoxicity against human LOXIMVI cells after 2 days by sulforhodamine B assay; conditions: 48 h; how it was run: as §2
# SK-OV-3 = experiment: Cytotoxicity against human SKOV3 cells after 2 days by sulforhodamine B assay; conditions: SK-OV-3, 48 h; how it was run: as §2
# SNB-19 = experiment: Cytotoxicity against human SNB19 cells after 2 days by sulforhodamine B assay; conditions: SNB-19, 48 h; how it was run: as §1
# RPMI-8226 = experiment: Cytotoxicity against human RPMI8226 cells after 2 days by sulforhodamine B assay; conditions: RPMI-8226, 48 h; how it was run: as §2
# NCI-H23 = experiment: Cytotoxicity against human NCI-H23 cells after 2 days by sulforhodamine B assay; conditions: NCI-H23, 48 h; how it was run: as §2
# SK-MEL-28 = experiment: Cytotoxicity against human SK-MEL-28 cells after 2 days by sulforhodamine B assay; conditions: SK-MEL-28, 48 h; how it was run: as §2
# M14 = experiment: Cytotoxicity against human M14 cells after 2 days by sulforhodamine B assay; conditions: M14, 48 h; how it was run: as §2
# [2] = read-out: LC50 (the source's name)
structure (smiles),measurement,setting,value
CC/C(=C(/c1ccc(OCCN(C)C)cc1)c1ccc(OC(=O)CCCCCCCCC(=O)C2=C(C)/C(=C/c3[nH]c(-c4ccc[nH]4)cc3OC)N=C2C)cc1)c1ccccc1,GI50,UACC-62,3.39 µM
same,TGI,UACC-62,18.2 µM
same,CC50,UACC-62; [2],> 100 µM
same,GI50,MDA-MB-231,3.39 µM
same,LC50,MDA-MB-231,> 100 µM
same,TGI,MDA-MB-231,18.2 µM
same,GI50,SK-MEL-5,1.62 µM
same,LC50 (concentration killing 50% of cells),SK-MEL-5,6.46 µM
same,TGI,SK-MEL-5,3.24 µM
same,GI50,786-0,5.25 µM
same,LC50 (concentration killing 50% of cells),786-0,> 100 µM
same,TGI,786-0,> 100 µM
same,GI50,HOP-92,1.95 µM
same,CC50,HOP-92; [2],> 100 µM
same,GI50,MOLT-4,5.13 µM
same,TGI,MOLT-4,> 100 µM
same,CC50,MOLT-4; [2],> 100 µM
same,GI50,NCI-H322M,> 100 µM
same,LC50 (concentration killing 50% of cells),NCI-H322M,> 100 µM
same,TGI,NCI-H322M,> 100 µM
same,GI50,SNB-75,4.17 µM
same,LC50 (concentration killing 50% of starting cells),SNB-75,> 100 µM
same,TGI,SNB-75,> 100 µM
same,GI50,HT-29,5.13 µM
same,LC50,HT-29,> 100 µM
same,TGI,HT-29,> 100 µM
same,GI50,MDA-MB-468,3.63 µM
same,LC50,MDA-MB-468,> 100 µM
same,TGI,MDA-MB-468,> 100 µM
same,GI50,U-251,6.61 µM
same,LC50,U-251,> 100 µM
same,TGI,U-251,> 100 µM
same,GI50,HL-60(TB),12.3 µM
same,TGI,HL-60(TB),> 100 µM
same,CC50,HL-60(TB); [2],> 100 µM
same,GI50,NCI-H522,21.4 µM
same,LC50,NCI-H522,> 100 µM
same,TGI,NCI-H522,> 100 µM
same,GI50,HCC 2998,> 100 µM
same,LC50 (50% lethal concentration),HCC 2998,> 100 µM
same,TGI,HCC 2998,> 100 µM
same,GI50,A498,15.1 µM
same,LC50,A498,> 100 µM
same,TGI,A498,72.4 µM
same,GI50,[1],31.6 µM
same,TGI,[1],> 100 µM
same,CC50,[1]; [2],> 100 µM
same,GI50,RXF 393,13.8 µM
same,LC50 (concentration killing 50% of cells),RXF 393,> 100 µM
same,TGI,RXF 393,> 100 µM
same,GI50,SF-268,6.61 µM
same,LC50 (concentration killing 50% of cells),SF-268,> 100 µM
same,TGI,SF-268,> 100 µM
same,GI50,T47D,3.55 µM
same,LC50 (concentration killing 50% of cells),T47D,> 100 µM
same,TGI,T47D,> 100 µM
same,GI50,IGROV-1,22.9 µM
same,LC50,IGROV-1,> 100 µM
same,TGI,IGROV-1,> 100 µM
same,GI50,BT-549,5.25 µM
same,LC50 (concentration killing 50% of cells present at time zero),BT-549,> 100 µM
same,TGI,BT-549,> 100 µM
same,GI50,LOX IMVI,2.34 µM
same,LC50,LOX IMVI,27.5 µM
same,TGI,LOX IMVI,5.89 µM
same,GI50,SK-OV-3,> 100 µM
same,LC50 (concentration killing 50% of starting cells),SK-OV-3,> 100 µM
same,TGI,SK-OV-3,> 100 µM
same,GI50,SNB-19,6.31 µM
same,TGI,SNB-19,> 100 µM
same,CC50,SNB-19; [2],> 100 µM
same,GI50,RPMI-8226,3.72 µM
same,LC50 (concentration killing 50% of cells present at time zero),RPMI-8226,> 100 µM
same,TGI,RPMI-8226,> 100 µM
same,GI50,NCI-H23,47.9 µM
same,LC50 (concentration killing 50% of cells),NCI-H23,> 100 µM
same,TGI,NCI-H23,> 100 µM
same,GI50,SK-MEL-28,43.6 µM
same,LC50,SK-MEL-28,> 100 µM
same,TGI,SK-MEL-28,> 100 µM
same,GI50,M14,2.14 µM
same,TGI,M14,4.47 µM
same,CC50,M14; [2],9.33 µM
